Values after ≈ are worked out from the molar mass of the structure shown.
How the values were obtained:
Type in all cases: functional
Saccharomyces cerevisiae = test: Antifungal activity against Saccharomyces cerevisiae ATCC 9763 after 24 hrs by broth microdilution method; conditions: ATCC 9763, 24 h
[1] = test system: Mycobacterium tuberculosis; test: Antimycobacterial activity against Mycobacterium tuberculosis H37Rv after 21 days by broth dilution assay; conditions: 504 h
How it was run: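 Frozen culture in Middlebrook 7H9 broth with 10% albumin-dextrose-catalase and 0.2% glycerol, thawed and diluted in broth to 10⁵ cfu/mL. Compounds dissolved in DMSO, twofold diluted in broth; final DMSO 1.3%. Tubes inoculated, incubated at 37 °C. Growth compared visually against drug-free and drug- and inoculum-free controls and isoniazid. MIC = lowest concentration inhibiting ≥99% of the starting bacterial population.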

Bacillus subtilis = test: Antibacterial activity against Bacillus subtilis ATCC 60511 after 24 hrs by broth microdilution method; conditions: ATCC 60511, 24 h
How it was run: (§1)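 Broth dilution in Mueller-Hinton broth. Tubes inoculated at 10⁵ cfu/mL and incubated 37 °C for 24 h. MIC taken as lowest concentration completely inhibiting growth. Media and media-plus-DMSO growth controls; ciprofloxacin and norfloxacin as reference standards.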

Klebsiella pneumoniae = test: Antibacterial activity against Klebsiella pneumoniae ATCC 10031 after 24 hrs by broth microdilution method; conditions: ATCC 10031, 24 h; how it was run: as §1
Aspergillus niger = test: Antifungal activity against Aspergillus niger ATCC 6275 after 24 hrs by broth microdilution method; conditions: ATCC 6275, 24 h
Escherichia coli = test: Antibacterial activity against Escherichia coli ATCC 10536 after 24 hrs by broth microdilution method; conditions: ATCC 10536, 24 h; how it was run: as §1
Staphylococcus aureus = test: Antibacterial activity against Staphylococcus aureus ATCC 11632 after 24 hrs by broth microdilution method; conditions: ATCC 11632, 24 h; how it was run: as §1
Pseudomonas aeruginosa = test: Antibacterial activity against Pseudomonas aeruginosa ATCC 10145 after 24 hrs by broth microdilution method; conditions: ATCC 10145, 24 h; how it was run: as §1
Candida tropicalis = test: Antifungal activity against Candida tropicalis ATCC 1369 after 24 hrs by broth microdilution method; conditions: ATCC 1369, 24 h
Enterococcus faecalis = test: Antibacterial activity against Streptococcus faecalis ATCC 14506 after 24 hrs by broth microdilution method; conditions: ATCC 14506, 24 h; how it was run: as §1

Compound	MIC (Saccharomyces cerevisiae) [µg/mL]	MIC [1] [µg/mL]	MIC (Bacillus subtilis) [µg/mL]	MIC (Klebsiella pneumoniae) [µg/mL]	MIC (Aspergillus niger) [µg/mL]	MIC (Escherichia coli) [µg/mL]	MIC (Staphylococcus aureus) [µg/mL]	MIC (Pseudomonas aeruginosa) [µg/mL]	MIC (Candida tropicalis) [µg/mL]	MIC (Enterococcus faecalis) [µg/mL]
CC(C)c1csc(-c2nnc3sc(S)nn23)n1	16 (≈ 56.5 µM)	31.2 (≈ 110 µM)	16 (≈ 56.5 µM)	31.2 (≈ 110 µM)	16 (≈ 56.5 µM)	62.5 (≈ 221 µM)	125 (≈ 441 µM)	31.2 (≈ 110 µM)	8 (≈ 28.2 µM)	31.2 (≈ 110 µM)
Cc1nn2c(-c3nc(C(C)C)cs3)nnc2s1	62.5 (≈ 236 µM)	31.2 (≈ 118 µM)	31.2 (≈ 118 µM)	16 (≈ 60.3 µM)	31.2 (≈ 118 µM)	125 (≈ 471 µM)	62.5 (≈ 236 µM)	62.5 (≈ 236 µM)	31.2 (≈ 118 µM)	31.2 (≈ 118 µM)
COc1cc(C2Nn3c(nnc3-c3nc(C(C)C)cs3)S2)cc(OC)c1OC (centres undefined)	16 (≈ 38.1 µM)	62.5 (≈ 149 µM)	31.2 (≈ 74.5 µM)	62.5 (≈ 149 µM)	31.2 (≈ 74.5 µM)	125 (≈ 298 µM)	31.2 (≈ 74.5 µM)	31.2 (≈ 74.5 µM)	16 (≈ 38.1 µM)	31.2 (≈ 74.5 µM)
CC(C)c1csc(-c2nnc3n2NC(c2ccc(O)cc2)S3)n1 (centres undefined)	62.5 (≈ 181 µM)	125 (≈ 362 µM)	31.2 (≈ 90.5 µM)	62.5 (≈ 181 µM)	125 (≈ 362 µM)	62.5 (≈ 181 µM)	62.5 (≈ 181 µM)	62.5 (≈ 181 µM)	125 (≈ 362 µM)	62.5 (≈ 181 µM)
CC(C)c1csc(-c2nnc3n2NC(c2ccc([N+](=O)[O-])cc2)S3)n1 (centres undefined)	16 (≈ 42.7 µM)	62.5 (≈ 167 µM)	62.5 (≈ 167 µM)	31.2 (≈ 83.5 µM)	8 (≈ 21.4 µM)	62.5 (≈ 167 µM)	125 (≈ 334 µM)	125 (≈ 334 µM)	8 (≈ 21.4 µM)	125 (≈ 334 µM)
CC(C)c1csc(-c2n[nH]c(=S)n2NC(=O)c2ccccc2)n1	62.5 (≈ 181 µM)	16 (≈ 46.3 µM)	31.2 (≈ 90.5 µM)	125 (≈ 362 µM)	16 (≈ 46.3 µM)	31.2 (≈ 90.5 µM)	16 (≈ 46.3 µM)	16 (≈ 46.3 µM)	31.2 (≈ 90.5 µM)	31.2 (≈ 90.5 µM)
Cc1ccc(C(=O)Nn2c(-c3nc(C(C)C)cs3)n[nH]c2=S)cc1	62.5 (≈ 174 µM)	31.2 (≈ 86.9 µM)	62.5 (≈ 174 µM)	62.5 (≈ 174 µM)	62.5 (≈ 174 µM)	62.5 (≈ 174 µM)	62.5 (≈ 174 µM)	125 (≈ 348 µM)	125 (≈ 348 µM)	125 (≈ 348 µM)
CC(C)c1csc(-c2n[nH]c(=S)n2NC(=O)c2ccc(O)cc2)n1	31.2 (≈ 86.5 µM)	62.5 (≈ 173 µM)	31.2 (≈ 86.5 µM)	31.2 (≈ 86.5 µM)	125 (≈ 346 µM)	31.2 (≈ 86.5 µM)	125 (≈ 346 µM)	31.2 (≈ 86.5 µM)	125 (≈ 346 µM)	62.5 (≈ 173 µM)
COc1ccc(/C=N/n2c(-c3nc(C(C)C)cs3)nn(CN3CCN(C)CC3)c2=S)cc1	16 (≈ 33.9 µM)	16 (≈ 33.9 µM)	8 (≈ 17 µM)	31.2 (≈ 66.3 µM)	31.2 (≈ 66.3 µM)	31.2 (≈ 66.3 µM)	31.2 (≈ 66.3 µM)	16 (≈ 33.9 µM)	31.2 (≈ 66.3 µM)	16 (≈ 33.9 µM)
COc1ccc(/C=N/n2c(-c3nc(C(C)C)cs3)nn(CN3CCOCC3)c2=S)cc1	62.5 (≈ 136 µM)	–	125 (≈ 273 µM)	31.2 (≈ 68.1 µM)	16 (≈ 34.9 µM)	125 (≈ 273 µM)	125 (≈ 273 µM)	16 (≈ 34.9 µM)	31.2 (≈ 68.1 µM)	62.5 (≈ 136 µM)
CC(C)c1csc(-c2nn(CN3CCOCC3)c(=S)n2/N=C/c2ccc(N(C)C)cc2)n1	62.5 (≈ 133 µM)	16 (≈ 33.9 µM)	16 (≈ 33.9 µM)	31.2 (≈ 66.3 µM)	16 (≈ 33.9 µM)	31.2 (≈ 66.3 µM)	16 (≈ 33.9 µM)	31.2 (≈ 66.3 µM)	31.2 (≈ 66.3 µM)	31.2 (≈ 66.3 µM)
CC(C)c1csc(-c2nn(CN3CCN(C)CC3)c(=S)o2)n1	62.5 (≈ 184 µM)	16 (≈ 47.1 µM)	31.2 (≈ 92 µM)	16 (≈ 47.1 µM)	16 (≈ 47.1 µM)	31.2 (≈ 92 µM)	62.5 (≈ 184 µM)	16 (≈ 47.1 µM)	31.2 (≈ 92 µM)	31.2 (≈ 92 µM)
CC(C)c1csc(-c2nn(CN3CCOCC3)c(=S)o2)n1	31.2 (≈ 95.7 µM)	31.2 (≈ 95.7 µM)	16 (≈ 49 µM)	31.2 (≈ 95.7 µM)	62.5 (≈ 191 µM)	31.2 (≈ 95.7 µM)	31.2 (≈ 95.7 µM)	16 (≈ 49 µM)	31.2 (≈ 95.7 µM)	16 (≈ 49 µM)
CC(C)c1csc(-c2nnc3n2N=C(c2ccccc2)CS3)n1	62.5 (≈ 183 µM)	125 (≈ 366 µM)	62.5 (≈ 183 µM)	125 (≈ 366 µM)	62.5 (≈ 183 µM)	125 (≈ 366 µM)	125 (≈ 366 µM)	62.5 (≈ 183 µM)	125 (≈ 366 µM)	125 (≈ 366 µM)
Cc1ccc(C2=Nn3c(nnc3-c3nc(C(C)C)cs3)SC2)cc1	62.5 (≈ 176 µM)	16 (≈ 45 µM)	31.2 (≈ 87.9 µM)	8 (≈ 22.5 µM)	31.2 (≈ 87.9 µM)	8 (≈ 22.5 µM)	16 (≈ 45 µM)	8 (≈ 22.5 µM)	31.2 (≈ 87.9 µM)	31.2 (≈ 87.9 µM)
CC(C)c1csc(-c2nnc3n2N=C(c2ccc(O)cc2)CS3)n1	16 (≈ 44.8 µM)	125 (≈ 350 µM)	31.2 (≈ 87.4 µM)	16 (≈ 44.8 µM)	31.2 (≈ 87.4 µM)	31.2 (≈ 87.4 µM)	62.5 (≈ 175 µM)	62.5 (≈ 175 µM)	31.2 (≈ 87.4 µM)	31.2 (≈ 87.4 µM)
CC(C)c1csc(-c2nnc3n2N=C(c2ccc(Cl)cc2)CS3)n1	16 (≈ 42.6 µM)	16 (≈ 42.6 µM)	8 (≈ 21.3 µM)	16 (≈ 42.6 µM)	31.2 (≈ 83.1 µM)	125 (≈ 333 µM)	125 (≈ 333 µM)	16 (≈ 42.6 µM)	62.5 (≈ 166 µM)	8 (≈ 21.3 µM)
CC(C)c1csc(-c2nnc3n2N=C(c2ccc([N+](=O)[O-])cc2)CS3)n1	16 (≈ 41.4 µM)	31.2 (≈ 80.9 µM)	16 (≈ 41.4 µM)	31.2 (≈ 80.9 µM)	62.5 (≈ 162 µM)	16 (≈ 41.4 µM)	125 (≈ 323 µM)	125 (≈ 323 µM)	31.2 (≈ 80.9 µM)	125 (≈ 323 µM)
CC(C)c1csc(-c2nnc3n2N=C(c2ccc(Br)cc2)CS3)n1	62.5 (≈ 149 µM)	62.5 (≈ 149 µM)	31.2 (≈ 74.3 µM)	16 (≈ 38.1 µM)	125 (≈ 297 µM)	31.2 (≈ 74.3 µM)	125 (≈ 297 µM)	62.5 (≈ 149 µM)	31.2 (≈ 74.3 µM)	31.2 (≈ 74.3 µM)
CC(C)c1csc(-c2nnc3n2NC(c2ccccc2Cl)S3)n1 (centres undefined)	125 (≈ 344 µM)	62.5 (≈ 172 µM)	125 (≈ 344 µM)	31.2 (≈ 85.9 µM)	31.2 (≈ 85.9 µM)	62.5 (≈ 172 µM)	31.2 (≈ 85.9 µM)	62.5 (≈ 172 µM)	16 (≈ 44 µM)	31.2 (≈ 85.9 µM)
COc1ccc(C2Nn3c(nnc3-c3nc(C(C)C)cs3)S2)cc1 (centres undefined)	62.5 (≈ 174 µM)	–	62.5 (≈ 174 µM)	250 (≈ 695 µM)	125 (≈ 348 µM)	125 (≈ 348 µM)	31.2 (≈ 86.9 µM)	62.5 (≈ 174 µM)	125 (≈ 348 µM)	16 (≈ 44.5 µM)
CC(C)c1csc(-c2nnc3n2NC(c2ccc(N(C)C)cc2)S3)n1 (centres undefined)	31.2 (≈ 83.9 µM)	4 (≈ 10.7 µM)	62.5 (≈ 168 µM)	125 (≈ 336 µM)	31.2 (≈ 83.9 µM)	62.5 (≈ 168 µM)	16 (≈ 43 µM)	62.5 (≈ 168 µM)	31.2 (≈ 83.9 µM)	31.2 (≈ 83.9 µM)
O=C(O)c1cn(C2CC2)c2cc(N3CCNCC3)c(F)cc2c1=O [CIPROFLOXACIN]	–	–	≤ 1	≤ 1	–	≤ 1	≤ 5	≤ 5	–	≤ 5
OC(Cn1cncn1)(Cn1cncn1)c1ccc(F)cc1F [FLUCONAZOLE]	≤ 1	–	–	–	≤ 1	–	–	–	≤ 1	–
NNC(=O)c1ccncc1 [ISONIAZID]	–	0.25 (≈ 1.82 µM)	–	–	–	–	–	–	–	–
CCn1cc(C(=O)O)c(=O)c2cc(F)c(N3CCNCC3)cc21 [NORFLOXACIN]	–	–	≤ 1	≤ 1	–	≤ 1	≤ 5	≤ 5	–	≤ 5

Source: ChEMBL document CHEMBL1275278, “Synthesis and pharmacological evaluation of clubbed isopropylthiazole derived triazolothiadiazoles, triazolothiadiazines and mannich bases as potential antimicrobial and antitubercular agents” (Eur J Med Chem, 2010)
